# The entries come from a sample that favours hits as a whole.
# T cruzi growth-1: T. cruzi intracellular proliferation inhibitors, primary screen, cell-based, beta-gal Tulahuen parasites, NIH3T3 host, luminescence | T. cruzi beta-gal in NIH3T3, GalScreen luminescence, 90 h | inhibition, % at 8.34 µM | 5.9% of 77,000 active | AID 624255, 2012;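 active = mean inhibition above about 93%, with at least 55% of replicates each passing it, limit read from the data, passing the limit was not always enough; inconclusive = only one of those two conditions holds; inactive = neither condition holds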
# GASC1 inh: inhibitors of GASC-1 (KDM4C) histone demethylase, primary screen, biochemical, single concentration HTS; Lysine-specific demethylase 4C (Homo sapiens), Q9H3R0; inhibition, % at 12.5 µM; 0.15% of 96,000 active; GST-KDM4C 2-372, H3K9me3 peptide, LANCE TR-FRET; AID 720574, 2013;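 active = mean replicate inhibition above about 25%, with at least 55% of replicates also reaching it, limit read from the data, passing the limit was not always enough; inconclusive = only one of those two conditions met; inactive = neither condition met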
# Target sequence (Q9H3R0 2-372 limits assumed): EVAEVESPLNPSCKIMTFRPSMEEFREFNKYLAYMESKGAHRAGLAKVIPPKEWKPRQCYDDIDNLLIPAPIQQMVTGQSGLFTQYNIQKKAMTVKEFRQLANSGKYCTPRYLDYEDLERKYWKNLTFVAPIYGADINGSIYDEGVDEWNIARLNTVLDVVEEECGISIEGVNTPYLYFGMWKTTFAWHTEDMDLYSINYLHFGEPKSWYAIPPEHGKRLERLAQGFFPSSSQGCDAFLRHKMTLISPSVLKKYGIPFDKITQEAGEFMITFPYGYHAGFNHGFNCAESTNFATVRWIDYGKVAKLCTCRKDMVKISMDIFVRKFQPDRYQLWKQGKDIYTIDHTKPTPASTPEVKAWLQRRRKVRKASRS
#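 reagent = H3K9me3 peptide substrate, Fe(II), 2-oxoglutarate | system = GST-tagged GASC-1 (JMJD2C) catalytic fragment, aa 2-372 | amount = enzyme final amount 10 nM | read-out = Fall in 671/618 emission ratio as inhibition | medium = HEPES buffer, pH 7.5, plus ascorbate | schedule = 30 min reaction, 60 min detection, RT | measured by = LANCE TR-FRET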
# IDH1 R132H inh: inhibitors of IDH1 R132H reductase, primary screen, biochemical, plate reader, single point | Isocitrate dehydrogenase [NADP] cytoplasmic (Homo sapiens), O75874 | diaphorase/resazurin fluorescence, 60 min | inhibition, % at 10 µM | AID 624101, 2012 | 0.18% of 70,000 active; in the data active = inhibition above about 34%; inconclusive = no clear call, values can overlap the other calls; inactive = below about 11%;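 also: 0% = DMSO and 100% = no enzyme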
# T cruzi growth-2: T. cruzi intracellular proliferation inhibitors, confirmation, cell-based, NIH3T3 host, beta-gal parasite, luminescence, cherry-pick | inhibition, % at 8.35 µM | AID 651739, 2012 | T. cruzi beta-gal in NIH3T3, GalScreen luminescence, 90 h | shares compounds with T cruzi growth-1 | 72% of 5,600 active;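 active = mean replicate inhibition above about 95% and at least 55% of replicates individually reaching it, limit read from the data; inconclusive = only one of the two criteria is met; inactive = neither criterion is met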
# T cruzi growth-3: inhibitors of intracellular T. cruzi replication, confirmation, NIH3T3 host cells, beta-gal parasites, cherry-pick, set 2; AID 651740, 2012; T. cruzi beta-gal in NIH3T3, GalScreen luminescence, 90 h; inhibition, % at 2.09 µM; 21% of 5,600 active; shares compounds with T cruzi growth-1;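 active = mean inhibition above about 95%, with at least 55% of replicates also reaching it, limit read from the data; inconclusive = meets just one of the two conditions; inactive = meets neither condition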;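 also: plate controls were neutral control median for no effect and positive control median for full effect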
# 3T3 cytotox: cytotoxicity in mouse NIH/3T3 fibroblasts, confirmation, cytotoxicity control for T. cruzi proliferation inhibitor project, cell-based, cherry-pick, single point; shares compounds with T cruzi growth-1; NIH/3T3 viability, CellTiter-Glo ATP luminescence, 90 h; cytotoxicity (signal decrease), % at 8.35 µM; 14% of 5,600 active; AID 651742, 2012;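 active = mean signal decrease across replicates above about 35% based on untreated-well scatter, with enough replicates individually passing, limit read from the data; inconclusive = no rule stated though some were filed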;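 also: 0% = median of neutral control wells and 100% = median of positive control wells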
# NIH3T3 tox 2: NIH/3T3 fibroblast cytotoxicity, confirmation, cytotoxicity control, cell-based, cherry-pick, single point, set 2 | shares compounds with T cruzi growth-1 | NIH/3T3 viability, CellTiter-Glo ATP luminescence, 90 h | inhibition, % at 24.9 µM | 56% of 5,600 active | AID 651744, 2012;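 active = mean loss of cell viability signal at or above a set limit, and enough replicates individually reaching it; inconclusive = meets only the mean limit or only the replicate share; inactive = meets neither condition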;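 also: 0% = median of neutral control wells and 100% = median of positive control wells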
# Numbers without * were called inactive; ? = inconclusive; / = not tested or not shown.
SMILES,T cruzi growth-1,GASC1 inh,IDH1 R132H inh,T cruzi growth-2,T cruzi growth-3,3T3 cytotox,NIH3T3 tox 2
C[C@@H]1CCCCO[C@@H](CN(C)C)[C@@H](C)CN([C@H](C)CO)C(=O)c2cc(NC(=O)Cc3ccccc3)ccc2O1,-48,-2,1,/,/,/,/
CC(C)CC#Cc1ccc2c(c1)O[C@@H](CN(C)Cc1ccncc1)[C@H](C)CN([C@H](C)CO)S2(=O)=O,129*,4,5,93,105*,61*,104*
COc1cccc(-c2ccc([C@@H]3[C@@H](CO)N4CCCCN(S(=O)(=O)c5cccs5)C[C@H]34)cc2)c1,67,-1,/,/,/,/,/
N#C[C@@H]1[C@H](c2ccc(C3=CCCC3)cc2)[C@H](CO)N1C(=O)C1CC1,95,1,/,/,/,/,/
C[C@@H]1CCCCO[C@@H](CN(C)S(=O)(=O)c2cccs2)[C@H](C)CN([C@H](C)CO)C(=O)c2cc(NS(=O)(=O)c3ccc(Cl)cc3)ccc2O1,92,0,3,/,/,/,/
C[C@H](CO)N1C[C@H](C)[C@@H](CN(C)Cc2ccc(-c3ccccc3)cc2)Oc2ccc(NC(=O)Cc3cn(C)c4ccccc34)cc2C1=O,74,-3,1,/,/,/,/
C[C@H](CO)N1C[C@H](C)[C@@H](CN(C)Cc2ccc(C(F)(F)F)cc2)OCCCC[C@H](C)Oc2ccc(NS(=O)(=O)c3cccs3)cc2C1=O,?,20,/,99*,105*,44*,106*
C[C@@H]1CN([C@H](C)CO)S(=O)(=O)c2ccc(C#Cc3ccccn3)cc2O[C@@H]1CN(C)Cc1cccc(F)c1,122*,2,-1,105*,86,25,70*
CS(=O)(=O)N(CC(=O)Nc1ccc(I)cc1)c1ccc(Cl)cc1Cl,/,/,0,/,/,/,/
O=C(C1CCCC1)N1CCCCN2[C@H](CO)[C@H](c3ccc(-c4cccc(F)c4)cc3)[C@@H]2C1,112*,/,/,113*,92,24,66*
Cc1cccc(-c2nc3cc(NC(=O)COc4ccccc4[N+](=O)[O-])ccc3o2)c1,/,/,0,/,/,/,/
CN(C)CC#Cc1ccc([C@H]2[C@H](CO)N3CCCCN(C(=O)Nc4cc(F)ccc4F)C[C@@H]23)cc1,105*,5,/,99*,43,24,58*
C[C@@H]1CN([C@H](C)CO)C(=O)Cc2cc(NC(=O)Cc3cn(C)c4ccccc34)ccc2O[C@H]1CN(C)Cc1ccc(-c2ccccc2)cc1,83,2,-1,/,/,/,/
CC(=O)N1CCCCN2[C@@H](CO)[C@H](c3ccc(-c4ccccc4)cc3)[C@@H]2C1,104*,7,/,65,46,32,42*
C[C@@H]1CCCCO[C@@H](CN(C)CC2CCCCC2)[C@H](C)CN([C@@H](C)CO)C(=O)c2cc(NC(=O)Nc3ccc(C(F)(F)F)cc3)ccc2O1,?,-2,/,85,108*,117*,104*
CC(C)NC(=O)N(C)C[C@H]1Oc2cc(-c3ccncc3)ccc2S(=O)(=O)N([C@H](C)CO)C[C@@H]1C,107*,-1,0,87,58,1,11
Cc1ccc(-c2ccc3c(c2)O[C@H](CN(C)Cc2ccc(C(=O)O)cc2)[C@@H](C)CN([C@H](C)CO)S3(=O)=O)cc1,61,-1,1,/,/,/,/
C[C@H](CO)N1C[C@H](C)[C@H](CN(C)C(=O)c2ccccc2F)Oc2ncc(C#C[C@@H](C)O)cc2C1=O,0,0,/,/,/,/,/
O=C(C1=C[C@@H](c2csc3ccccc23)C[C@@H](OCc2ccc(CO)cc2)O1)N1CCCCC1,/,/,0,/,/,/,/
C[C@H](CO)N1C[C@H](C)[C@@H](CN(C)Cc2ccc3c(c2)OCO3)OCCCC[C@H](C)Oc2ccc(NC(=O)c3ccncc3)cc2C1=O,103*,7,1,2,1,-25,-17
O=S(=O)(c1ccc(-c2cc(C(F)(F)F)on2)s1)N1CCc2c([nH]c3ccc(F)cc23)C1,/,/,1,/,/,/,/
Cc1ccc(S(=O)(=O)N(C)C[C@H]2OCCCC[C@H](C)Oc3ccc(NS(=O)(=O)c4ccc(Cl)cc4)cc3C(=O)N([C@@H](C)CO)C[C@H]2C)cc1,?,0,0,104*,108*,-37,-16
CO[C@H](CN(C)Cc1ccc(-c2ccccn2)cc1)[C@@H](C)CN(C(=O)Nc1ccc(F)cc1)[C@@H](C)CO,100*,?,0,102*,34,17,12
CC(=O)N1[C@H](CO)[C@@H](c2ccccc2)[C@@H]1CN(CC1CCC1)C(=O)CN(C)C,27,-3,/,/,/,/,/
CCCc1ccc(-c2cc(C(=O)NCc3cccnc3)c3ccccc3n2)cc1,/,/,4,/,/,/,/
SMILES,T cruzi growth-1,GASC1 inh,IDH1 R132H inh,T cruzi growth-2,T cruzi growth-3,3T3 cytotox,NIH3T3 tox 2
COc1ccc(S(=O)(=O)N(C)C[C@@H]2OCCCC[C@H](C)Oc3ccc(NS(=O)(=O)c4ccc(F)cc4)cc3C(=O)N([C@@H](C)CO)C[C@H]2C)cc1,105*,-1,/,109*,40,-15,5
C[C@@H]1CN([C@H](C)CO)C(=O)Cc2cc(N(C)C)ccc2O[C@H]1CN(C)Cc1ccc(Oc2ccccc2)cc1,94,7,0,/,/,/,/
C[C@H]1CN([C@@H](C)CO)C(=O)c2cc(N(C)C)ccc2O[C@@H]1CN(C)Cc1ccc(C(=O)Nc2ccccc2N)cc1,41,3,/,/,/,/,/
O=C(c1ccccn1)N1CC[C@@H]2[C@H]1c1cc(-c3ccccc3F)ccc1N[C@@H]2CO,90,1,/,/,/,/,/
Cc1ccc(S(=O)(=O)N(C)C[C@H]2OCCCC[C@H](C)Oc3ccc(NS(=O)(=O)c4cccs4)cc3C(=O)N([C@H](C)CO)C[C@@H]2C)cc1,68,-1,/,/,/,/,/
O=C(C[C@@H]1C[C@H]2c3cc(NS(=O)(=O)c4ccc(F)cc4)ccc3O[C@H]2[C@@H](CO)O1)NCc1ccc(-c2ccccc2)cc1,92,-7,0,/,/,/,/
C[C@@H]1CN([C@H](C)CO)C(=O)CCCn2cc(nn2)CO[C@@H]1CN(C)S(=O)(=O)c1ccc2ccccc2c1,34,3,/,/,/,/,/
Cc1ccc(-c2ccc3c(c2)O[C@@H](CN(C)Cc2ccc(F)cc2)[C@@H](C)CN([C@@H](C)CO)S3(=O)=O)cc1,91,0,0,/,/,/,/
COC(=O)c1cc(NC(=O)COc2ccccc2Cl)cc(C(=O)OC)c1,/,/,1,/,/,/,/
N=C1C(c2nc3ccccc3s2)=C(O)CN1CCCN1CCOCC1,/,/,0,/,/,/,/
C[C@@H]1CN([C@@H](C)CO)S(=O)(=O)c2ccc(C3=CCCCC3)cc2O[C@@H]1CN(C)C(=O)C1CC1,65,0,/,/,/,/,/
CO[C@H]1CN(C)C(=O)c2cc(NS(=O)(=O)c3ccccc3)ccc2OC[C@@H](C)N(Cc2cccnc2)C[C@H]1C,97*,-1,0,101*,47,5,35*
O=C(CCCCCCC(=O)Nc1ccccc1O)N/N=C/c1ccc(O)cc1,/,/,0,/,/,/,/
COc1ccccc1-c1cn(CC[C@H]2CC[C@H](NC(=O)NC(C)C)[C@H](CO)O2)nn1,24,?,?,/,/,/,/

# Screening results as filed in PubChem BioAssay.
